{"source": "ChEMBL document CHEMBL4138048", "about": "“Synthesis of substituted 2H-benzo[e]indazole-9-carboxylate as a potent antihyperglycemic agent that may act through IRS-1, Akt and GSK-3β pathways” (Medchemcomm, 2017)", "key": {"HepG2": {"system": "HepG2", "experiment": "Stimulation of [3H]2-deoxyglucose uptake in human HepG2 cells at 10 uM incubated for 16 hrs by scintillation counting method", "format": "functional, cell-based"}, "L6": {"system": "L6", "experiment": "Stimulation of [3H]2-deoxyglucose uptake in rat L6 cells at 10 uM incubated for 16 hrs by scintillation counting method", "format": "functional, cell-based", "method_in_brief": "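L6 myotubes incubated with the compound […]; insulin at 100 nM for 20 min served as the positive control. Uptake of ³H-2-deoxyglucose measured and expressed as fold stimulation relative to the control condition.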"}, "Mus musculus [1]": {"system": "Mus musculus", "experiment": "Antihyperglycemic activity in db/db mouse assessed as reduction in blood glucose level at 10 mg/kg, po qd and measured on day 4 by oral glucose tolerance test", "format": "functional, organism-based", "method_in_brief": "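Type 2 diabetic db/db mice dosed orally once a day for 15 days at 3, 10 or 30 mg/kg, with pioglitazone at 10 mg/kg as standard. Blood glucose measured daily and profile compared with vehicle-treated animals. Mean % change in 5 animals per group.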"}, "Mus musculus [2]": {"system": "Mus musculus", "experiment": "Antihyperglycemic activity in db/db mouse assessed as improvement on glucose tolerance by measuring blood glucose AUC level at 10 mg/kg, po qd for 10 days by oral glucose tolerance test", "format": "functional", "method_in_brief": "(§1)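 db/db mice dosed orally once daily for 15 consecutive days at 3, 10 or 30 mg/kg, with vehicle controls and pioglitazone at 10 mg/kg. Oral glucose tolerance tests on day 10 and day 15. Overall improvement in glucose tolerance calculated against vehicle control. Mean % change in 5 animals per group.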"}, "Mus musculus [3]": {"system": "Mus musculus", "experiment": "Antihyperglycemic activity in db/db mouse assessed as improvement on glucose tolerance by measuring blood glucose AUC level at 10 mg/kg, po qd for 15 days by oral glucose tolerance test", "format": "functional", "method_in_brief": "as §1"}, "Mus musculus [4]": {"system": "Mus musculus", "experiment": "Antihyperglycemic activity in db/db mouse assessed as reduction in triglyceride level at 10 mg/kg, po qd for 15 days", "format": "functional", "design": "scale not given: the % may be the effect or the level left", "method_in_brief": "(§2)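 db/db mice given 3, 10 or 30 mg/kg orally once a day for 15 consecutive days, alongside vehicle controls. Serum triglyceride, total cholesterol, HDL-C and insulin measured, along with fasting blood glucose. Expressed as mean % change in 5 animals per group versus control.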"}, "Mus musculus [5]": {"system": "Mus musculus", "experiment": "Antihyperglycemic activity in db/db mouse assessed as reduction in cholesterol level at 10 mg/kg, po qd for 15 days", "format": "functional", "design": "scale not given: the % may be the effect or the level left", "method_in_brief": "as §2"}, "Mus musculus [6]": {"system": "Mus musculus", "experiment": "Antihyperglycemic activity in db/db mouse assessed as increase in HDL-C level at 10 mg/kg, po qd for 15 days", "format": "functional", "method_in_brief": "as §2"}, "Mus musculus [7]": {"system": "Mus musculus", "experiment": "Antihyperglycemic activity in db/db mouse assessed as reduction in fasting blood glucose level at 10 mg/kg, po qd for 15 days", "format": "functional", "design": "scale not given: the % may be the effect or the level left", "method_in_brief": "as §2"}, "Mus musculus [8]": {"system": "Mus musculus", "experiment": "Antihyperglycemic activity in db/db mouse assessed as reduction in insulin level at 10 mg/kg, po qd for 15 days", "format": "functional", "design": "scale not given: the % may be the effect or the level left", "method_in_brief": "as §2"}}, "note": "Active and inactive are the calls of the source. No cut-off for these calls is given here.", "data": [{"molecule": "CN(C)C(=N)NC(=N)N", "values": [{"measurement": "Activity", "setting": "HepG2", "result": "Active"}]}, {"molecule": "COC(=O)c1c(S(C)(=O)=O)cc(-c2ccc(C)cc2)c2c1-c1cn(-c3ccccc3)nc1CC2", "values": [{"measurement": "Activity", "setting": "L6", "result": "inactive"}]}, {"molecule": "CCc1ccc(CCOc2ccc(CC3SC(=O)NC3=O)cc2)nc1", "note": "(stereo not given) [PIOGLITAZONE]", "values": [{"measurement": "Activity", "setting": "Mus musculus [1]", "result": "Active"}, {"measurement": "Activity", "setting": "Mus musculus [2]", "result": 34.8, "unit": "%"}, {"measurement": "Activity", "setting": "Mus musculus [3]", "result": 45.4, "unit": "%"}, {"measurement": "Activity", "setting": "Mus musculus [4]", "result": 9.58, "unit": "%"}, {"measurement": "Activity", "setting": "Mus musculus [5]", "result": 15.1, "unit": "%"}, {"measurement": "Activity", "setting": "Mus musculus [6]", "result": 23.9, "unit": "%"}, {"measurement": "Activity", "setting": "Mus musculus [7]", "result": 59.1, "unit": "%"}, {"measurement": "Activity", "setting": "Mus musculus [8]", "result": 58.1, "unit": "%"}]}]}
